Source: PubChem BioAssay
Only some compounds are listed: those with a hit (about 2.3% of all), similar ones and a draw of the others.
DNMT1 block: DNMT1 (human) enzyme inhibition. P26358. DNMT1 molecular beacon, Hinp1I cleavage, fluorescence. inhibition (reported as % activation of signal), % at 10 µM. hit rate 0.83% among 360,000; in the data active = inhibition above about 50%
Scp1 inh: Scp-1 (human) phosphatase inhibition | Q9GZU7 | hit rate 0.88% among 340,000 | Recombinant Scp1, phosphopeptide, malachite green phosphate absorbance | inhibition, % at 20 µM;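 active = inhibition above about 50% at 20 µM, limit read from the data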;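 also: plate controls were DMSO wells with enzyme for no effect and wells lacking enzyme for full effect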
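assay system = SCP-1 phosphatase catalytic domain, residues 76-261 | buffer or medium = 50 mM Tris acetate pH 5.5, 0.005% Tween-20, 10 mM MgCl2 | incubation = enzyme reaction 45 min at room temperature, colour 5 min, stabilisation 30 min | signal = Phosphate-binding colour reagent, absorbance read at 630 nm | measure = % inhibition at 20 µM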
STEP block: STEP (human) phosphatase inhibition; inhibition, % at 20 µM; P54829; AID 588621; recombinant STEP, OMFP fluorogenic substrate, fluorescence; hit rate 0.25% among 360,000;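 active = inhibition at 20 µM, scaled per plate between control wells, above about 37%, limit read from the data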;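 also: 0% = DMSO with enzyme and substrate and 100% = substrate only without enzyme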
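Assay system: isolated STEP enzyme / Timing: 20 min at room temperature, dark / Doses: 20 µM, 1% DMSO / Technique: fluorescence intensity, excitation 480 nm, emission 540 nm / Reagent: fluorogenic phosphatase substrate OMFP at 25 µM final / Measure: percent inhibition scaled to no-enzyme and uninhibited-enzyme controls, plate-pattern corrected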
LMPTP inh: LMPTP (human) inhibition | P24666 | recombinant LMPTP-A, OMFP fluorogenic substrate, fluorescence intensity | inhibition, % at 20 µM | hit rate 0.22% among 360,000 | AID 651560;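 active = compounds that cut the enzyme signal by at least half of the control window in the single-dose screen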;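 also: plate controls were DMSO wells with enzyme plus substrate for no effect and substrate without enzyme for full effect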
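Buffer or medium: Bis-Tris pH 6.0, DTT, detergent; Assay system: LMPTP-A enzyme; Quantity: 0.625 nM enzyme; Detection: endpoint fluorescence intensity; Times: 50 min dark incubation at room temperature; Controls: substrate-only low control, DMSO enzyme-plus-substrate high control; Doses: single 20 µM dose; Read-out: percent inhibition versus substrate-only and uninhibited controls; Reagent: 400 µM OMFP.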
SUMO1-SIM PPI: alters human SUMO1 binding to SIM partners; P63165; AID 602429; SUMO1 binding to a labelled peptide, TR-FRET, 1 h; hit rate 0.33% among 360,000; inhibition, % at 20 µM; in the data active = inhibition above about 37%
Target sequence (P63165 whole entry, looked up): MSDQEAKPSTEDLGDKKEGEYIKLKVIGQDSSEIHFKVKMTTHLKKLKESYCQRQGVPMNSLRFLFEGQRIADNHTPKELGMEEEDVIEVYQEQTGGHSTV
Rpn11 inh: inhibitors of human proteasome Rpn11 | inhibition, % at 20 µM | O00487 | hit rate 0.59% among 360,000 | AID 588493 | human 26S proteasome, Ub4-pepOG fluorescence polarization; 20S core pre-blocked with epoxomicin;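 active = inhibition at 20 µM, scaled to each plate's controls, above about 33%, limit read from the data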
Target sequence (O00487 whole entry, looked up): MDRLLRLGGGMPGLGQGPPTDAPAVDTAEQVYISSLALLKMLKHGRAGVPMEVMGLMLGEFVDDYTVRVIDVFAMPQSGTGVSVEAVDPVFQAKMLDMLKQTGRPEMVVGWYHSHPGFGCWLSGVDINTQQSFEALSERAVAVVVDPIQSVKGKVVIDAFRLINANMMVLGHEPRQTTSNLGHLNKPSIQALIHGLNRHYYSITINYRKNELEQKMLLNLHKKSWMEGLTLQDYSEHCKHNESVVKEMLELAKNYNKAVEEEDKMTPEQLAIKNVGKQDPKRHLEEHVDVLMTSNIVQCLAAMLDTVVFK
Beacon interf DR: shows spectral interference in the DNMT1 beacon assay | shares compounds with DNMT1 block | molecular beacon fluorescence, spectral interference counter-screen | IC50, µM | 200 tested, under 10 active; call rule not given here
DNMT1 confirm: DNMT1 inhibition confirmation, single concentration; DNMT1 molecular beacon HinP1I cleavage, fluorescence; inhibition, % at 10 µM; shares compounds with DNMT1 block; AID 602385; hit rate 8% among 2,300;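 active = average inhibition of at least 30% in the single-concentration confirmation test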
DNMT1 interf: counter-screen for DNMT1 inhibitors: spectral interference; activation (fluorescence interference), % at 10 µM; AID 602387; hit rate 1% among 2,300; DNMT1 molecular beacon spectral interference counterscreen, fluorescence 485/520; shares compounds with DNMT1 block;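 active = activation of at least 30% at 10 µM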;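 also: DNMT1 catalytic domain with a HinP1I cleavage step and a FAM/dabcyl DNA beacon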
* hit, by the source's call; x = not tested or not shown.

SMILES	DNMT1 block	Scp1 inh	STEP block	LMPTP inh	SUMO1-SIM PPI	Rpn11 inh	DNMT1 confirm	DNMT1 interf	others
COc1ccc(NC(=O)CSc2nnc(CCC(=O)Nc3ccc(C)c(Cl)c3)n2C)cc1	-1	2	2	-1	0	1	x	x
CC(C)(C)CC(=O)Nc1cccc2c1CCCC2	61*	-9	0	-1	2	0	32*	3	Beacon interf DR=>99
CCCc1nc2oc3ccccc3c(=O)c2c(=O)n1-c1ccc(C)cc1	9	-8	2	-2	6	0	x	x
CCN(C(=O)CSc1nc2ccc(OC)cc2[nH]1)c1c(N)n(Cc2ccccc2)c(=O)[nH]c1=O	1	-6	1	0	2	-12	x	x
CCn1c(SCC(=O)Nc2cc(F)ccc2C)nnc1-c1ccccc1O	56*	-11	24	0	-1	-12	1	1
Cc1cccc(NC(=S)NC2CC3CCCC(C2)N3Cc2cccs2)c1 (centres undefined)	84*	1	5	-2	2	-14	3	1
Cc1cc(C)n(/N=C/c2c[nH]c3ccccc23)c(=O)c1C#N	4	1	-1	1	-4	-1	x	x
COc1cccc(-n2c(SCC(=O)N3CCc4ccccc43)nnc2-c2c[nH]c3ccccc23)c1	27	-4	5	1	4	3	x	x
CC(=O)OCCc1c2ccccc2c(CCCN(C)C)c2ccccc12	51*	-10	0	3	-46	11	3	2
CC(=O)N1N=C(c2ccccc2)CC1c1ccccc1 (centres undefined)	88*	-7	5	1	-2	-2	7	6
COC(=O)c1sccc1NC(=O)c1ccc(C)o1	5	-13	2	1	0	8	x	x
Cc1nc2ccc(NC(=O)c3cc(S(=O)(=O)N(C)c4ccccc4)ccc3Cl)cc2s1	17	-2	1	1	0	35	x	x
CCCOc1ccccc1OCC(=O)Nc1cccc(S(=O)(=O)NC2=NCCC2)c1	1	1	-5	2	6	-3	x	x
CCOC(=O)/C=c1/s/c(=C/c2ccc3cc(OC)ccc3c2)c(=O)n1CC(=O)NCc1ccc2c(c1)OCO2	54*	-10	-5	2	13	x	1	4
COC(=O)c1ccc(C)c(NC(=O)CCCN2C(=O)CN(C)C2=O)c1	-4	2	1	-2	2	4	x	x
COc1ccc2cc3cc(C(=O)Nc4ccc5c(c4)OCO5)oc3nc2c1	60*	1	-3	1	-2	-8	1	0
CCN(Cc1ccncc1)C(=O)c1cc(COc2c(F)cccc2F)on1	-2	-6	-3	-1	4	0	x	x
O=C(O)CCc1ccc(S(=O)(=O)Nc2cc(C(F)(F)F)ccc2N2CCCC2)cc1	53*	30	3	4	11	-12	76*	-2	Beacon interf DR=>99
CC1=C(C(=O)Nc2ccc(C)cc2C)C(c2ccc(Cl)cc2)n2nc(C(=O)OC(C)C)nc2N1 (centres undefined)	57*	-4	3	-3	-3	5	2	0
O=C(O)Cc1ccccc1C(=O)O	12	-3	-4	-2	4	-2	x	x
CCCC[n+]1c2ccccc2cc2ccccc21	8	31	0	3	-8	4	x	x
COc1ccc(OCc2cn(CC(=O)c3ccc(O)cc3)nn2)cc1	57*	-2	6	0	8	0	4	-2
Cc1nccc2oc(=O)c(NC(=O)c3ccc(Cl)cc3)cc12	1	-4	-2	2	-17	7	x	x
